Screening results: PubChem BioAssay, several laboratories
Most compounds without a hit are left out; they make up all but 2.3% or so of the library.
TRPC4 agonist = activators of mouse TRPC4 channel, primary screen, Fluo4 calcium, HEK293 TRPC4beta/mu-opioid cells | 0.49% of 310,000 active | Fluo4 calcium fluorescence; active compounds read high | B-score at 10 µM | Short transient receptor potential channel 4 (Mus musculus), Q9QUQ5;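 active = B-score above 5 SD of library B-scores, and initial fluorescence ratio not above library mean plus 5 SD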;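 note: positive B-score marks a calcium rise read as TRPC4 activation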
Target sequence (Q9QUQ5 whole entry, looked up): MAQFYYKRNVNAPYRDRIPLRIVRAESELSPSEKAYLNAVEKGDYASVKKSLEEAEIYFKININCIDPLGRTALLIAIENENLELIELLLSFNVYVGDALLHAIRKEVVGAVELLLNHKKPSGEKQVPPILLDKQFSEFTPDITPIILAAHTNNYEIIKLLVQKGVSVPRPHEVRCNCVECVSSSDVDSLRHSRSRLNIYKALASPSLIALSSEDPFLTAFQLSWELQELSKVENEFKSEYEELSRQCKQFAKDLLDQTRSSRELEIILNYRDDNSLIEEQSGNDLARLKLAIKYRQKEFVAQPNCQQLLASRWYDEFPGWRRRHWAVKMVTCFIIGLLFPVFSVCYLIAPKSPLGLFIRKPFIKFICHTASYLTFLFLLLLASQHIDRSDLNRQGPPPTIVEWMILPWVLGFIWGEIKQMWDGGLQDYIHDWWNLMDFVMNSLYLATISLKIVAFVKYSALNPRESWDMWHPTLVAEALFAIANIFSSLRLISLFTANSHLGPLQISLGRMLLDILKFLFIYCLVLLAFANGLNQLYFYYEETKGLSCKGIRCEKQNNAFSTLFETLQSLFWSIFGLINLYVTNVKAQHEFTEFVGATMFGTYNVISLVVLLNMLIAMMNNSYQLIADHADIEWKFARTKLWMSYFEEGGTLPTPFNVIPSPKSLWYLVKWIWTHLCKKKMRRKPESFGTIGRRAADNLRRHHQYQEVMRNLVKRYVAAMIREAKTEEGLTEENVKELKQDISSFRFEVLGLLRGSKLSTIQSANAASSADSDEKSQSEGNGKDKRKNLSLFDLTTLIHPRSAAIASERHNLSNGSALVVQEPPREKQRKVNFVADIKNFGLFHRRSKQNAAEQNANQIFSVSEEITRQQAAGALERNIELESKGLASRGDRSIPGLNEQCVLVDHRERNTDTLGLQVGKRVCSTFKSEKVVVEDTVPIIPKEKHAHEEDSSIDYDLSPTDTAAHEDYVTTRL
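Assay system: HEK293 cells stably co-expressing mouse TRPC4beta and mu-opioid receptor / Timing: Fluo4 dye loading 45 min at room temperature, 110 s recording / Signal: Fluo4 calcium-sensitive dye fluorescence, kinetic, 1 Hz baseline / Read-out: integrated baseline-normalised fluorescence ratio, converted to per-well B score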
TRPC4 PAM = positive allosteric modulators of TRPC4, primary screen, cell-based, mouse TRPC4beta, HEK293 mu-opioid, Fluo-4 calcium; Short transient receptor potential channel 4 (Mus musculus), Q9QUQ5; DAMGO EC20, Fluo-4 Ca2+ flux; active compounds read high; B-score at 10 µM; 0.42% of 310,000 active; AID 2227, 2009;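 active = B-score of calcium response area above 5 SD of library B-scores, with initial fluorescence ratio within 5 SD of library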
TRPC6 act = mouse TRPC6 channel activators, primary screen, cell-based, HEK293, membrane potential dye | Short transient receptor potential channel 6 (Mus musculus), Q61143 | 0.13% of 310,000 active | HEK293-TRPC6 membrane potential dye fluorescence; active compounds read high | AID 2550, 2010 | B-score at 10 µM;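 active = B-score of the integrated fluorescence ratio above library mean plus 3 SD, and starting fluorescence ratio within library mean plus 5 SD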;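 note: higher score means more depolarization so channel activation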
TRPC4 block = inhibitors of mouse TRPC4 channel, primary screen, Fluo4 calcium, HEK293 TRPC4beta/mu-opioid cells | DAMGO-evoked Fluo4 calcium flux; active compounds read low | B-score at 10 µM | 0.39% of 300,000 active | AID 2247, 2010 | Short transient receptor potential channel 4 (Mus musculus), Q9QUQ5;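 active = B-score over 3 SD under the library average, no early fluorescence shift, positive overall ratio signal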
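Assay system: TRPC4beta/mu-opioid receptor HEK293 cell line; compound dosing: single concentration per test compound; detection: Fluo4 Ca2+ flux fluorescence; evaluation: per-well B score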
TRPC6 inh = mouse TRPC6 channel inhibitors, primary screen, cell-based, HEK293, membrane potential dye. ACh-evoked depolarization; active compounds read low. Short transient receptor potential channel 6 (Mus musculus), Q61143. B-score at 10 µM. 1.1% of 310,000 active;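 active = B-score under library mean minus 3 SD, initial fluorescence not abnormally high, positive integrated signal ratio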;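 note: B-score derived from integrated fluorescence ratio over the kinetic read; more negative B-score means stronger inhibition of depolarization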
Yeast superoxide = reduction of superoxide in aged yeast, primary screen, HTS. S. cerevisiae aged cells, superoxide DHE fluorescence; active compounds read low. superoxide response (% of plate mean), % at 10 µM. 0.18% of 330,000 active;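 active = superoxide response under a set limit, about three screen SD below normal, cut at about 65% in these data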;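 note: yeast aged for seven days with compound at 30 °C before DHE staining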
Numbers stand for hits; - = inactive; . = no result shown.

SMILES | TRPC4 agonist | TRPC4 PAM | TRPC6 act | TRPC4 block | TRPC6 inh | Yeast superoxide
CCOc1ccc2ncc(C(=O)c3ccc(OC)cc3)c(N3CCN(CC)CC3)c2c1 | 120 | - | - | - | - | -
Cc1nc(SCC(=O)NC(C)(C)C)c2c(-c3cccs3)csc2n1 | - | - | - | - | - | -
O=C(C1=C[C@H](c2ccc(C(F)(F)F)cc2)C[C@H](OCCCCO)O1)N1CCOCC1 | 133 | - | - | - | - | -
C[C@H]1O[C@@H](O[C@H]2[C@@H](O)C[C@H](O[C@H]3[C@@H](O)C[C@H](O[C@H]4CC[C@@]5(C)[C@H](CC[C@@H]6[C@@H]5C[C@@H](O)[C@]5(C)[C@@H](C7=CC(=O)OC7)CC[C@]65O)C4)O[C@@H]3C)O[C@@H]2C)C[C@H](O)[C@@H]1O | - | - | - | - | - | -
Cc1ccc(-c2nc(C(=O)O)cs2)cc1 | - | - | - | - | - | -
Cc1ccc(-n2nc(-c3cccs3)cc2C(=O)NCC2CCCO2)c(C)c1 (centres undefined) | 55 | - | - | -7 | - | -
Cc1cccn2c(=O)c(/C=N/O)c(N3CCCC3)nc12 | - | - | - | -8 | - | -
CC1CC(C)CN(CCC(=O)Nc2cccc(Cl)c2)C1 (centres undefined) | 60 | - | - | - | - | -
CCC(C)n1c(SCC(=O)Nc2cc(C)on2)nc2ccccc2c1=O (centres undefined) | 44 | - | - | - | - | -
COc1ccc(-c2cc(C(=O)NCC(c3ccccc3)N(C)C)c3ccccc3n2)cc1OC (centres undefined) | 90 | - | - | - | - | -
COc1ccc(/C=N/NC(=O)C2COc3ccccc3O2)cc1OC (centres undefined) | 150 | - | - | - | - | -
CCNc1nc(OC)nc(N2CCC(Cc3ccccc3)CC2)n1 | - | - | - | - | - | -
CC(=O)Nc1ccc(Nc2ccc3c4c(cc(=O)n3C)-c3ccccc3C(=O)c24)cc1 | - | - | - | - | - | -
CN(CCNC(=O)CCCOc1cc(=O)n(C)c2ccccc12)Cc1ccccc1 | 99 | - | - | - | - | -
CCOc1cc(/C=N/NC(=O)CN2CCCCC2)ccc1OCc1cccc(Cl)c1 | - | 11 | - | - | - | -
COc1cccc(NCc2ccc([N+](=O)[O-])s2)c1 | - | - | - | -6 | - | -
Cc1c(Cl)cccc1NC(=O)c1nc(C)n(-c2cc(OC(C)C)c(Cl)cc2Cl)n1 | - | - | - | - | - | -
Fc1cccc(CN2CCN(c3ncccn3)CC2)c1 | . | . | . | . | . | -
Cc1cccc(/C=N/NC(=O)c2cc(Br)ccc2O)n1 | - | 65 | - | - | - | -
O=C(CNc1ccc(Cl)cc1)c1ccc(Br)cc1 | - | - | - | - | - | -
COc1ccc(CCNc2nc(Cl)nc(NC(C)(C)CO)n2)cc1OC | - | - | - | - | - | -
CSCC[C@H](NC(=O)N1CCn2c1nc1ccccc12)C(=O)NCc1ccc(F)cc1 | - | 20 | - | - | - | -
O=C(Nc1ccccc1N1CCCC1)c1cc2ccccc2o1 | - | - | - | - | - | -
CN1CCN(C(=O)CCN2C(=O)c3ccccc3C2=O)CC1 | - | - | - | - | - | -
Cc1ccccc1C(=O)Nc1ccc(C(=O)N/N=C/c2ccncc2)cc1 | - | - | - | -6 | - | -
SMILES | TRPC4 agonist | TRPC4 PAM | TRPC6 act | TRPC4 block | TRPC6 inh | Yeast superoxide
COc1ccc(-n2c3c(cc(C(=O)NCc4ccco4)c2=O)C(=O)CC(C)(C)C3)cc1 | - | - | - | -7 | - | -
COC(=O)CN1C(=O)C2(OCCCO2)c2cc(Br)ccc21 | - | - | - | - | - | -
COc1ccc(Cn2nnnc2C(c2cc3cc(C)ccc3[nH]c2=O)N2CCN(C)CC2)cc1 (centres undefined) | - | - | - | -7 | - | -
Cc1cnc(NC(=O)c2ccc3c(c2)C(=O)N(Cc2cccnc2)C3=O)s1 | - | - | - | - | - | -
COc1ccc(N=C(N(C)C)P(=O)(N(C)C)N(C)C)cc1 | - | - | - | - | - | -
CCc1cccc(OCC(=O)Nc2ccc(C(=O)O)cc2NC(=O)COc2cccc(CC)c2)c1 | - | - | - | -8 | - | -
CC(=O)C1=C(c2ccc(Br)cc2)C(=O)c2ccccc2C1=O | - | 35 | - | - | - | -
C=CCN(CC(O)c1cccc([N+](=O)[O-])c1)C(C)CCc1ccccc1 (centres undefined) | - | - | - | -5 | - | -
CSC1=NCCN1C(=O)C(C)(C)Oc1ccc(Cl)cc1 | - | - | - | - | - | -
COc1ccccc1NC(=O)CSc1ccc(-c2ccc(-n3cccn3)cc2)nn1 | - | - | - | - | - | -
CC(C)NC(=O)Nc1cccc2c1O[C@H](CN(C)C(=O)NC1CCCCC1)[C@H](C)CN([C@H](C)CO)C2=O | . | . | . | . | . | -
CCCC(=O)Nc1cc(C)c2c(=O)oc3ccccc3c2n1 | - | - | - | - | - | -
CC(C)c1ccc(C2=NN(c3ccccc3)C(=O)CC2)cc1 | - | 11 | - | - | - | -
O=C(Nc1ccc(C2=NCCN2)cc1)c1ccc(Cl)c(C(=O)Nc2ccc(C3=NCCN3)cc2)c1 | - | - | 14 | - | - | -
CCOCCSC1=C(C#N)C(c2cccs2)C(C(C)=O)=C(C)N1 (centres undefined) | - | - | - | -6 | - | -
Cc1csc2c(N3CCN(S(=O)(=O)c4ccc(Cl)cc4)CC3)ncnc12 | - | 10 | - | - | - | -
Cc1ccccc1NC1=C/C(=N\S(=O)(=O)c2ccc(C(=O)O)cc2)c2ccccc2C1=O | - | - | - | - | - | -
O=C(Cc1nc2ccccc2[nH]1)c1ccc(Br)cc1 | 72 | - | - | - | - | -
CN(C)C(CNC(=O)c1cc2ccccc2oc1=O)c1ccccc1 (centres undefined) | 87 | - | - | -6 | - | -
Cc1ccc(/C=N/NC(=O)NC2CCCCC2)o1 | - | 72 | - | - | - | -
Cc1cc(C)nc(SCC(=O)N(C)CC(=O)Nc2ccccc2Br)n1 | - | - | - | - | - | -
COC(=O)C(NC(=O)c1ccccc1)(Nc1nc(C)cs1)C(F)(F)F (centres undefined) | - | - | - | - | - | -
CCc1nnc(NC(=O)CSc2nnc(CCc3nc4ccccc4[nH]3)n2C)s1 | - | - | - | - | - | -
CCn1c(SCC(=O)Nc2ccccc2)nc2ccccc2c1=O | - | - | - | -5 | - | -
CC(=O)c1ccc(N2CCN(C(=O)CCCn3c(=O)[nH]c4ccccc4c3=O)CC2)cc1 | - | - | - | - | - | -
CCn1c(/C=C/c2ccccc2)nc2ccccc21 | - | - | - | - | - | -
CCOc1cc(CNCc2cccs2)ccc1OCC(=O)NC(C)(C)C | - | - | - | -6 | - | -
